In article PMC7498158 (Journal of Medicinal Chemistry, 2020):

Tests used:
Assay type in all cases: biochemical
[1] = target: T1, mABHD6 (Mus musculus, UniProt Q8R2Y0); experiment: gel-based ABPP, mouse brain membrane proteome; details: 10 μM
T1 sequence (Q8R2Y0 1-336): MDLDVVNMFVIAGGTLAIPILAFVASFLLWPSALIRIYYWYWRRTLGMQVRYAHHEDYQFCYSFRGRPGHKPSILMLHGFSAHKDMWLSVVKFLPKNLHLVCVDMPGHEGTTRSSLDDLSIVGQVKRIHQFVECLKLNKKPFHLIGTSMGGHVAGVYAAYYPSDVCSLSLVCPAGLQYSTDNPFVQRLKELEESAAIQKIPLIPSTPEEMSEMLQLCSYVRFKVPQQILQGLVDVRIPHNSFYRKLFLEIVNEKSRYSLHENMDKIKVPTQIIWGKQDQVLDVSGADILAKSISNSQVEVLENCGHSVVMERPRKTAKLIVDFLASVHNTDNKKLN
Method in brief: (§1)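 Mouse brain was dounce-homogenized in 20 mM HEPES pH 7.2 with DTT, MgCl2 and benzonase. The membrane pellet from ultracentrifugation (100,000g, 45 min, 4 °C) was used at 2 μg/μL. It was preincubated with test compound in DMSO (30 min, rt), then labeled with MB064 (250 nM) or FP-TAMRA (500 nM) for 15 min at rt. Samples ran on 10% SDS-PAGE; fluorescence was normalized to Coomassie staining.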

[2] = target: T2, hPLA2G4E (Homo sapiens, UniProt Q3MJ16); experiment: gel-based ABPP with FP-TAMRA, hPLA2G4E-overexpressing membrane lysate; details: 10 μM
T2 sequence (Q3MJ16 1-868): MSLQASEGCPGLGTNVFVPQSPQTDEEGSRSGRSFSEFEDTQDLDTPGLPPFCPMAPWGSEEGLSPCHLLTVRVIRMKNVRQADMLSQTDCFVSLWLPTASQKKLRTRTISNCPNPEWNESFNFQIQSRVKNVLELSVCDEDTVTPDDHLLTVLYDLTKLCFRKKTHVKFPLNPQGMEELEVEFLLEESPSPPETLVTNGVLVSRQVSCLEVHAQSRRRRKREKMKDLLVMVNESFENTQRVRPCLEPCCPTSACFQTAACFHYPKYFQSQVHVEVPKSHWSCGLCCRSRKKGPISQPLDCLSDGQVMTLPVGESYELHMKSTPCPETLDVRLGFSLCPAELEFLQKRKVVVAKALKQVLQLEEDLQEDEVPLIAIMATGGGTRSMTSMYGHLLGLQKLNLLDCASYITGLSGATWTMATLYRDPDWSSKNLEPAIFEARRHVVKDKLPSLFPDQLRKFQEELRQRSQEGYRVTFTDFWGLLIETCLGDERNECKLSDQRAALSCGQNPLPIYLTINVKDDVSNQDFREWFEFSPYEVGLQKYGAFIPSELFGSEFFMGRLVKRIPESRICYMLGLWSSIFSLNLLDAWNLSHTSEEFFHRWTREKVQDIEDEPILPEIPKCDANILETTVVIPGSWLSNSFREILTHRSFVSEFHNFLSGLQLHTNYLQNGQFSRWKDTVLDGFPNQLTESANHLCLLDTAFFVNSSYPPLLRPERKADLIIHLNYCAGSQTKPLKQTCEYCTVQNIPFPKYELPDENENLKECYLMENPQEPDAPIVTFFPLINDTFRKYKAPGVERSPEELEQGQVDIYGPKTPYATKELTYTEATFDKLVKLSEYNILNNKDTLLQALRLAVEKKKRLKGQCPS
Method in brief: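 Membrane lysate from hPLA2G4E-overexpressing cells (1 μg/μL) was preincubated with test compound in DMSO (30 min, rt), then labeled with FP-TAMRA (50 nM, 5 min, rt). Proteins were denatured in Laemmli buffer and resolved on 8% acrylamide SDS-PAGE. In-gel fluorescence was normalized to Coomassie staining.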

[3] = target: T3, mFAAH (Mus musculus, UniProt O08914); experiment: gel-based ABPP, mouse brain membrane proteome; details: 10 μM
T3 sequence (O08914 1-579): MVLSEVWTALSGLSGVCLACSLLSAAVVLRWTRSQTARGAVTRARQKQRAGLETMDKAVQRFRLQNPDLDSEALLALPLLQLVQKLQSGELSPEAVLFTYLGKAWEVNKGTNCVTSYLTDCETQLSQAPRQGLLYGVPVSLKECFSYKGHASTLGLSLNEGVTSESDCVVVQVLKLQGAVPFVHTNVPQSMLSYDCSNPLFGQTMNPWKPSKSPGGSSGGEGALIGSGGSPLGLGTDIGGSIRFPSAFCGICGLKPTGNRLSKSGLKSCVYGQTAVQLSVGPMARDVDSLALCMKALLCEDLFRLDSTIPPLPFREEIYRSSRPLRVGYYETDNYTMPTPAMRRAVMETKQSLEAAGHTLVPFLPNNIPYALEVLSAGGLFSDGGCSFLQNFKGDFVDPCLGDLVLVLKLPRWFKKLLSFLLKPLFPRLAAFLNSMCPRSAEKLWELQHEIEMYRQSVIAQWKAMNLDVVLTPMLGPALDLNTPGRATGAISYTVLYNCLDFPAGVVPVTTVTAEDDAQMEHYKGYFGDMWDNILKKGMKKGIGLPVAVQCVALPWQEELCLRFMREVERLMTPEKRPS
Method in brief: as §1

[4] = target: T4, PLAAT5 (Homo sapiens, UniProt Q96KN8)
T4 sequence (Q96KN8 1-279): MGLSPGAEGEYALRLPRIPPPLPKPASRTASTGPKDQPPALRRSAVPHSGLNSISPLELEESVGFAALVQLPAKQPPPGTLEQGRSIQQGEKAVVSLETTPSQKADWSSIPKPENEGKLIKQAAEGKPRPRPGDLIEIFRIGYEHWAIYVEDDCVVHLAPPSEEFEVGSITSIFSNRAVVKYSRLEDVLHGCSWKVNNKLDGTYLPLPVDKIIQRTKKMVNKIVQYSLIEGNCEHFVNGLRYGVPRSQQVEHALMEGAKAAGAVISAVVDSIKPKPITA
Method in brief: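 Human PLAAT cDNA (C-terminal FLAG, pcDNA3.1) was PEI-transfected into HEK293T; cytosol came from a 100,000g spin. Cytosol was preincubated with test compound (30 min, rt), then MB064 (20 min, rt). Conditions: PLAAT2 0.25 μg/μL, 250 nM; PLAAT3 0.5 μg/μL, 250 nM; PLAAT4/5 1 μg/μL, 500 nM. In-gel fluorescence was normalized to Coomassie, in triplicate. Single-concentration screen or IC50 from dose–response curves.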

[5] = target: hNAPE-PLD (Homo sapiens, UniProt Q6IQ20); experiment: NAPE-PLD surrogate substrate; details: 10 μM
Chain of hNAPE-PLD (Q6IQ20 whole entry): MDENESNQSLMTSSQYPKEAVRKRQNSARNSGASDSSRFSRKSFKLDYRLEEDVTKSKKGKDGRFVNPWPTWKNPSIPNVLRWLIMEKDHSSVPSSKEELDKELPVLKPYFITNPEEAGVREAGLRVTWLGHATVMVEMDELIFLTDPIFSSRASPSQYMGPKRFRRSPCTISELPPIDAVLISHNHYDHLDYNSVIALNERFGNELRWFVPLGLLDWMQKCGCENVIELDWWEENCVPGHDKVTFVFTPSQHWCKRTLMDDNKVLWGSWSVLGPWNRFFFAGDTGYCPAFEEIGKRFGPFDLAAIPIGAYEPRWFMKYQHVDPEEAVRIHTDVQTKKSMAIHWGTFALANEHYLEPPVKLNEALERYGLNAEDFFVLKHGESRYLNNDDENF

inhibition of ABHD6 (in words) [1]: not inhibited
inhibition of PLA2G4E (in words) [2]: not inhibited
inhibition of FAAH (in words) [3]: not inhibited
higher potency for PLAAT5 than initial hit [4]: 10 fold
inhibition of NAPE-PLD (in words) [5]: not inhibited
Compound: O=C(CCCc1ccccc1)C(=O)NCCc1ccc(Oc2ccccc2)cc1 [Compound 51, 2-Oxo-N-(4-phenoxyphenethyl)-5-phenylpentanamide]
